In ChEMBL document CHEMBL1828624, “Synthesis and antioxidant activity of oxazolyl/thiazolylsulfonylmethyl pyrazoles and isoxazoles” (Eur J Med Chem, 2011):
In brackets after ≈: the same amount, converted by molar mass. Activity calls are given as the source filed them. The rule behind the calls is not given here.

Legend:
Assay type in all cases: functional
[1] = system: Radical scavenging activity; assay: Antioxidant activity assessed as DPPH free radical scavenging activity at 75 ug/ml after 30 mins by spectrophotometric analysis relative to control
Method in brief: (§1)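 Compounds in methanol at […] were mixed with 0.004% (w/v) methanolic DPPH. After 30 min at room temperature, absorbance was read at 517 nm against a blank. Percent inhibition was calculated from control (all reagents minus compound) and sample absorbances. Run in triplicate.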

[2] = Antioxidant activity assessed as hydrogen peroxide scavenging activity at 75 ug/ml relative to control
[3] = system: Radical scavenging activity; assay: Antioxidant activity assessed as DPPH free radical scavenging activity after 30 mins by spectrophotometric analysis; method in brief: as §1
[4] = Antioxidant activity assessed as nitric oxide scavenging activity at 75 ug/ml after 150 mins by Griess method relative to control
Method in brief: (§2)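 NO was generated from sodium nitroprusside (10 mM) in phosphate buffer saline (0.2 M, pH 7.4). Compounds were added at […] and incubated 150 min at 25 °C. Percent scavenging was calculated from control (all reagents minus compound) and sample absorbances. Run in triplicate.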

[5] = Antioxidant activity assessed as hydrogen peroxide scavenging activity at 50 ug/ml relative to control
[6] = Antioxidant activity assessed as nitric oxide scavenging activity at 50 ug/ml after 150 mins by Griess method relative to control; method in brief: as §2
[7] = Antioxidant activity assessed as nitric oxide scavenging activity at 100 ug/ml after 150 mins by Griess method relative to control; method in brief: as §2
[8] = system: Radical scavenging activity; assay: Antioxidant activity assessed as DPPH free radical scavenging activity at 50 ug/ml after 30 mins by spectrophotometric analysis relative to control; method in brief: as §1
[9] = system: Radical scavenging activity; assay: Antioxidant activity assessed as DPPH free radical scavenging activity at 100 ug/ml after 30 mins by spectrophotometric analysis relative to control; method in brief: as §1
[10] = Antioxidant activity assessed as hydrogen peroxide scavenging activity at 100 ug/ml relative to control

Compound: O=C1O[C@H]([C@@H](O)CO)C(O)=C1O [ASCORBIC ACID]
- inhibition [1]: 81%
- Activity [2]: 79.3%
- IC50 [3]: 59.65 µg/mL (≈ 339 µM)
- Activity [4]: 81.5%
- Activity [5]: 77.7%
- Activity [6]: 78.2%
- Activity [7]: 82.8%
- inhibition [8]: 77.2%
- inhibition [9]: 83.8%
- Activity [10]: 83.2%

Compound: O=S(=O)(CC1=NCCS1)C1C(c2ccc(Cl)cc2)=NN(c2ccccc2)C1c1ccc(Cl)cc1 (stereo not given)
- inhibition [1]: inactive
- Activity [2]: inactive
- IC50 [3]: Not Active
- Activity [4]: inactive
- Activity [5]: inactive
- Activity [6]: inactive
- Activity [7]: inactive
- inhibition [8]: inactive
- inhibition [9]: inactive
- Activity [10]: inactive

Compound: O=S(=O)(CC1=NCCS1)C1=NNCC1c1ccccc1 (stereo not given)
- inhibition [1]: inactive
- Activity [2]: inactive
- IC50 [3]: Not Active
- Activity [4]: inactive
- Activity [5]: inactive
- Activity [6]: inactive
- Activity [7]: inactive
- inhibition [8]: inactive
- inhibition [9]: inactive
- Activity [10]: inactive

Compound: O=S(=O)(CC1=NCCS1)c1c(-c2ccc(Cl)cc2)noc1-c1ccc(Cl)cc1
- inhibition [1]: inactive
- Activity [2]: inactive
- IC50 [3]: Not Active
- Activity [4]: inactive
- Activity [5]: inactive
- Activity [6]: inactive
- Activity [7]: inactive
- inhibition [8]: inactive
- inhibition [9]: inactive
- Activity [10]: inactive

Compound: COc1ccc(-c2noc(-c3ccc(C)cc3)c2S(=O)(=O)CC2=NCCS2)cc1
- inhibition [1]: inactive
- Activity [2]: inactive
- IC50 [3]: Not Active
- Activity [4]: inactive
- Activity [5]: inactive
- Activity [6]: inactive
- Activity [7]: inactive
- inhibition [8]: inactive
- inhibition [9]: inactive
- Activity [10]: inactive

Compound: O=S(=O)(CC1=NCCO1)c1n[nH]cc1-c1ccccc1
- inhibition [1]: 54.3%
- Activity [2]: 55.6%
- IC50 [3]: 82.26 µg/mL (≈ 282 µM)
- Activity [4]: 54.7%
- Activity [5]: 53.3%
- Activity [6]: 50.6%
- Activity [7]: 57.5%
- inhibition [8]: 50.1%
- inhibition [9]: 60.8%
- Activity [10]: 58.5%

Compound: O=S(=O)(CC1=NCCO1)C1=NNCC1c1ccc(Cl)cc1 (stereo not given)
- inhibition [1]: inactive
- Activity [2]: inactive
- IC50 [3]: Not Active
- Activity [4]: inactive
- Activity [5]: inactive
- Activity [6]: inactive
- Activity [7]: inactive
- inhibition [8]: inactive
- inhibition [9]: inactive
- Activity [10]: inactive

Compound: O=S(=O)(CC1=NCCO1)c1c(-c2ccccc2)nn(-c2ccccc2)c1-c1ccccc1
- inhibition [1]: 56.6%
- Activity [2]: 57.2%
- IC50 [3]: 82.48 µg/mL (≈ 186 µM)
- Activity [4]: 59%
- Activity [5]: 55.6%
- Activity [6]: 54.5%
- Activity [7]: 63.5%
- inhibition [8]: 51.9%
- inhibition [9]: 60.6%
- Activity [10]: 59.1%

Compound: O=S(=O)(CC1=NCCO1)c1c(-c2ccc(Cl)cc2)noc1-c1ccc(Cl)cc1
- inhibition [1]: inactive
- Activity [2]: inactive
- IC50 [3]: Not Active
- Activity [4]: inactive
- Activity [5]: inactive
- Activity [6]: inactive
- Activity [7]: inactive
- inhibition [8]: inactive
- inhibition [9]: inactive
- Activity [10]: inactive

Compound: O=S(=O)(CC1=NCCO1)C1=NNCC1c1ccccc1 (stereo not given)
- inhibition [1]: inactive
- Activity [2]: inactive
- IC50 [3]: Not Active
- Activity [4]: inactive
- Activity [5]: inactive
- Activity [6]: inactive
- Activity [7]: inactive
- inhibition [8]: inactive
- inhibition [9]: inactive
- Activity [10]: inactive

Compound: O=S(=O)(CC1=NCCO1)C1C(c2ccc(Cl)cc2)=NN(c2ccccc2)C1c1ccc(Cl)cc1 (stereo not given)
- inhibition [1]: inactive
- Activity [2]: inactive
- IC50 [3]: Not Active
- Activity [4]: inactive
- Activity [5]: inactive
- Activity [6]: inactive
- Activity [7]: inactive
- inhibition [8]: inactive
- inhibition [9]: inactive
- Activity [10]: inactive

Compound: O=S(=O)(CC1=NCCS1)c1c(-c2ccccc2)nn(-c2ccccc2)c1-c1ccccc1
- inhibition [1]: inactive
- Activity [2]: inactive
- IC50 [3]: Not Active
- Activity [4]: inactive
- Activity [5]: inactive
- Activity [6]: inactive
- Activity [7]: inactive
- inhibition [8]: inactive
- inhibition [9]: inactive
- Activity [10]: inactive

Compound: O=S(=O)(CC1=NCCS1)c1c(-c2ccccc2)noc1-c1ccccc1
- inhibition [1]: inactive
- Activity [2]: inactive
- IC50 [3]: Not Active
- Activity [4]: inactive
- Activity [5]: inactive
- Activity [6]: inactive
- Activity [7]: inactive
- inhibition [8]: inactive
- inhibition [9]: inactive
- Activity [10]: inactive

Compound: Cc1ccc(C2CNN=C2S(=O)(=O)CC2=NCCS2)cc1 (stereo not given)
- inhibition [1]: 44%
- Activity [2]: 42.2%
- IC50 [3]: 103.73 µg/mL (≈ 321 µM)
- Activity [4]: 48.6%
- Activity [5]: 39.8%
- Activity [6]: 43.1%
- Activity [7]: 52.1%
- inhibition [8]: 40.9%
- inhibition [9]: 48.2%
- Activity [10]: 45%

Compound: O=S(=O)(CC1=NCCS1)c1c(-c2ccc(Cl)cc2)nn(-c2ccccc2)c1-c1ccc(Cl)cc1
- inhibition [1]: inactive
- Activity [2]: inactive
- IC50 [3]: Not Active
- Activity [4]: inactive
- Activity [5]: inactive
- Activity [6]: inactive
- Activity [7]: inactive
- inhibition [8]: inactive
- inhibition [9]: inactive
- Activity [10]: inactive

Compound: O=S(=O)(CC1=NCCS1)c1n[nH]cc1-c1ccc(Cl)cc1
- inhibition [1]: inactive
- Activity [2]: inactive
- IC50 [3]: Not Active
- Activity [4]: inactive
- Activity [5]: inactive
- Activity [6]: inactive
- Activity [7]: inactive
- inhibition [8]: inactive
- inhibition [9]: inactive
- Activity [10]: inactive

Compound: O=S(=O)(CC1=NCCO1)C1C(c2ccccc2)=NN(c2ccccc2)C1c1ccccc1 (stereo not given)
- inhibition [1]: 53.4%
- Activity [2]: 45.5%
- IC50 [3]: 86.25 µg/mL (≈ 194 µM)
- Activity [4]: 51.4%
- Activity [5]: 44.4%
- Activity [6]: 46.7%
- Activity [7]: 57.9%
- inhibition [8]: 48.2%
- inhibition [9]: 58%
- Activity [10]: 48.1%

Compound: COc1ccc(-c2nn(-c3ccccc3)c(-c3ccc(C)cc3)c2S(=O)(=O)CC2=NCCO2)cc1
- inhibition [1]: 67.6%
- Activity [2]: 68.7%
- IC50 [3]: 71.07 µg/mL (≈ 146 µM)
- Activity [4]: 66.6%
- Activity [5]: 67.6%
- Activity [6]: 61.6%
- Activity [7]: 68.2%
- inhibition [8]: 65.5%
- inhibition [9]: 70.3%
- Activity [10]: 72.5%

Compound: O=S(=O)(CC1=NCCO1)C1C(c2ccccc2)=NOC1c1ccccc1 (stereo not given)
- inhibition [1]: 55.2%
- Activity [2]: 53.3%
- IC50 [3]: 86.31 µg/mL (≈ 233 µM)
- Activity [4]: 57.2%
- Activity [5]: 51.7%
- Activity [6]: 53.9%
- Activity [7]: 62.8%
- inhibition [8]: 49.4%
- inhibition [9]: 57.9%
- Activity [10]: 56.6%

Compound: COc1ccc(C2=NOC(c3ccc(C)cc3)C2S(=O)(=O)CC2=NCCO2)cc1 (stereo not given)
- inhibition [1]: 63.3%
- Activity [2]: 66.6%
- IC50 [3]: 75.16 µg/mL (≈ 181 µM)
- Activity [4]: 65.9%
- Activity [5]: 65.9%
- Activity [6]: 61.9%
- Activity [7]: 71.2%
- inhibition [8]: 58.1%
- inhibition [9]: 66.5%
- Activity [10]: 70.9%

Compound: COc1ccc(-c2nn(-c3ccccc3)c(-c3ccc(C)cc3)c2S(=O)(=O)CC2=NCCS2)cc1
- inhibition [1]: inactive
- Activity [2]: inactive
- IC50 [3]: Not Active
- Activity [4]: inactive
- Activity [5]: inactive
- Activity [6]: inactive
- Activity [7]: inactive
- inhibition [8]: inactive
- inhibition [9]: inactive
- Activity [10]: inactive

Compound: O=S(=O)(CC1=NCCO1)c1n[nH]cc1-c1ccc(Cl)cc1
- inhibition [1]: inactive
- Activity [2]: inactive
- IC50 [3]: Not Active
- Activity [4]: inactive
- Activity [5]: inactive
- Activity [6]: inactive
- Activity [7]: inactive
- inhibition [8]: inactive
- inhibition [9]: inactive
- Activity [10]: inactive

Compound: O=S(=O)(CC1=NCCO1)C1C(c2ccc(Cl)cc2)=NOC1c1ccc(Cl)cc1 (stereo not given)
- inhibition [1]: inactive
- Activity [2]: inactive
- IC50 [3]: Not Active
- Activity [4]: inactive
- Activity [5]: inactive
- Activity [6]: inactive
- Activity [7]: inactive
- inhibition [8]: inactive
- inhibition [9]: inactive
- Activity [10]: inactive
